Legend:
Mus musculus [1] = experiment: Increase in life span of mice bearing L1210 leukemia after administration of 45 […] compound; assay type: functional
Procedure, shortened: (§1)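 In vivo antitumor test in mice bearing L1210 leukemia, read out as increase in life span (ILS). Body weight was monitored. The optimal dose was defined as the dose giving the best antitumor efficacy with body weight loss ≤15%.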

Mus musculus [2] = experiment: Increase in life span of mice bearing L1210 leukemia after administration of 30 […] compound; assay type: functional; procedure, shortened: as §1
Mus musculus [3] = experiment: Number of mice bearing L1210 leukemia that survived after 30 days, after administration of 67 […] compound; assay type: functional; procedure, shortened: as §1
L1210 = experiment: Compound was tested in vitro against L1210 leukemia cells; assay type: functional, cell-based; details: Mus musculus
Procedure, shortened: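 L1210 murine leukemia cells exposed to drug for 48 h; IC50 reported in nM.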

Mus musculus [4] = experiment: Number of mice bearing L1210 leukemia that survived after 30 days, after administration of 30 ug/kg compound
Mus musculus [5] = experiment: Weight change in mice bearing L1210 leukemia after administration of 30 […] compound; assay type: functional
Mus musculus [6] = experiment: Number of mice bearing L1210 leukemia that survived after 30 days, after administration of 45 µg/kg compound
Mus musculus [7] = experiment: Increase in life span of mice bearing L1210 leukemia after administration of 67 […] compound; assay type: functional; procedure, shortened: as §1
Mus musculus [8] = experiment: Days until first mouse died treated with 100 […] compound; no death; assay type: functional, organism-based
Mus musculus [9] = experiment: Weight change in mice bearing L1210 leukemia after administration of 45 […] compound; assay type: functional
Mus musculus [10] = experiment: Number of mice surviving on day 180 treated with 100 […] compound; 7/7; assay type: functional, organism-based
Mus musculus [11] = experiment: Weight change in mice bearing L1210 leukemia after administration of 67 […] compound; assay type: functional
Mus musculus [12] = experiment: Days until first mouse died treated with 100 […] compound; assay type: functional
Procedure, shortened: (§2)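 Delayed-toxicity study in non-tumor-bearing BDF1 mice: single ip dose given on day 0, then animals observed for up to 180 days. Recorded the day the first mouse died and the number of mice alive on day 180, with 6–8 mice per group.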

Mus musculus [13] = experiment: Number of mice bearing L1210 leukemia that survived after 30 days, after administration of 42 µg/kg compound
Mus musculus [14] = experiment: Number of mice bearing L1210 leukemia that survived after 30 days, after administration of 70 […] compound; assay type: functional; procedure, shortened: as §1
Mus musculus [15] = experiment: Weight change in mice bearing L1210 leukemia after administration of 70 […] compound; assay type: functional
Mus musculus [16] = experiment: Increase in life span of mice bearing L1210 leukemia after administration of 42 […] compound; assay type: functional; procedure, shortened: as §1
Mus musculus [17] = experiment: Number of mice surviving on day 180 treated with 100 […] compound; 2/8; assay type: functional, organism-based; procedure, shortened: as §2
Mus musculus [18] = experiment: Weight change in mice bearing L1210 leukemia after administration of 25 […] compound; assay type: functional
Mus musculus [19] = experiment: Number of mice bearing L1210 leukemia that survived after 30 days, after administration of 25 […] compound; assay type: functional; procedure, shortened: as §1
Mus musculus [20] = experiment: Weight change in mice bearing L1210 leukemia after administration of 42 […] compound; assay type: functional
Mus musculus [21] = experiment: Increase in life span of mice bearing L1210 leukemia after administration of 25 […] compound; assay type: functional; procedure, shortened: as §1
Mus musculus [22] = experiment: Increase in life span of mice bearing L1210 leukemia after administration of 70 mg/kg compound; assay type: functional; procedure, shortened: as §1
Mus musculus [23] = experiment: Weight change in mice bearing L1210 leukemia after administration of 250 […] compound; assay type: functional
Mus musculus [24] = experiment: Weight change in mice bearing L1210 leukemia after administration of 1000 […] compound; assay type: functional
Mus musculus [25] = experiment: Number of mice bearing L1210 leukemia that survived after 30 days, after administration of 1000 […] compound; assay type: functional; procedure, shortened: as §1
Mus musculus [26] = experiment: Number of mice surviving on day 180 treated with 2000 […] compound; 0/6; assay type: functional, organism-based
Mus musculus [27] = experiment: Number of mice bearing L1210 leukemia that survived after 30 days, after administration of 500 µg/kg compound
Mus musculus [28] = experiment: Days until first mouse died treated with 2000 […] compound; assay type: functional; procedure, shortened: as §2
Mus musculus [29] = experiment: Increase in life span of mice bearing L1210 leukemia after administration of 1000 […] compound; assay type: functional; procedure, shortened: as §1
Mus musculus [30] = experiment: Increase in life span of mice bearing L1210 leukemia after administration of 250 […] compound; assay type: functional; procedure, shortened: as §1
Mus musculus [31] = experiment: Increase in life span of mice bearing L1210 leukemia after administration of 500 […] compound; assay type: functional; procedure, shortened: as §1
Mus musculus [32] = experiment: Weight change in mice bearing L1210 leukemia after administration of 500 […] compound; assay type: functional
Mus musculus [33] = experiment: Days until first mouse died treated with 1000 […] compound; assay type: functional; procedure, shortened: as §2
Mus musculus [34] = experiment: Number of mice bearing L1210 leukemia that survived after 30 days, after administration of 250 […] compound; assay type: functional; procedure, shortened: as §1
Mus musculus [35] = experiment: Increase in life span of mice bearing L1210 leukemia after administration of 620 […] compound; assay type: functional; procedure, shortened: as §1
Mus musculus [36] = experiment: Number of mice surviving on day 180 treated with 100 […] compound; 8/8; assay type: functional, organism-based
Mus musculus [37] = experiment: Number of mice bearing L1210 leukemia that survived after 30 days, after administration of 298 […] compound; assay type: functional; procedure, shortened: as §1
Mus musculus [38] = experiment: Increase in life span of mice bearing L1210 leukemia after administration of 298 […] compound; assay type: functional; procedure, shortened: as §1
Mus musculus [39] = experiment: Weight change in mice bearing L1210 leukemia after administration of 298 […] compound; assay type: functional
Mus musculus [40] = experiment: Weight change in mice bearing L1210 leukemia after administration of 620 […] compound; assay type: functional
Mus musculus [41] = experiment: Weight change in mice bearing L1210 leukemia after administration of 498 […] compound; assay type: functional
Mus musculus [42] = experiment: Increase in life span of mice bearing L1210 leukemia after administration of 498 […] compound; assay type: functional; procedure, shortened: as §1
Mus musculus [43] = experiment: Number of mice bearing L1210 leukemia that survived after 30 days, after administration of 498 µg/kg compound
Mus musculus [44] = experiment: Number of mice bearing L1210 leukemia that survived after 30 days, after administration of 620 […] compound; assay type: functional; procedure, shortened: as §1
Mus musculus [45] = experiment: Weight change in mice bearing L1210 leukemia after administration of 100 […] compound; assay type: functional
Mus musculus [46] = experiment: Increase in life span of mice bearing L1210 leukemia after administration of 100 […] compound; assay type: functional; procedure, shortened: as §1
Mus musculus [47] = experiment: Number of mice bearing L1210 leukemia that survived after 30 days, after administration of 100 […] compound; assay type: functional; procedure, shortened: as §1

## O=C(Nc1ccc2[nH]c(C(=O)N3CC(CCl)c4c3cc(O)c3ccccc43)cc2c1)c1cc2cc(F)ccc2o1 (racemic)
Mus musculus [1]
  ILS at 45 mg/kg: 107%
Mus musculus [2]
  ILS at 30 mg/kg: 67%
Mus musculus [3]
  Survivors: 0
L1210
  IC50: 0.85 nM
Mus musculus [4]
  Survivors: 0
Mus musculus [5]
  Weight change: 5%
Mus musculus [6]
  Survivors: 0
Mus musculus [7]
  ILS at 67 mg/kg: 147%
Mus musculus [8]
  Days: No death
Mus musculus [9]
  Weight change: 5%
Mus musculus [10]
  No. of mice: Mice surviving 7/7
Mus musculus [11]
  Weight change: 0%

## CC(=O)Nc1ccc2[nH]c(C(=O)Nc3ccc4[nH]c(C(=O)N5C[C@@H](CCl)c6c5cc(O)c5ccccc65)cc4c3)cc2c1
L1210
  IC50: 1.2 nM
Mus musculus [12]
  Days: 49
Mus musculus [13]
  Survivors: 0
Mus musculus [14]
  Survivors: 0
Mus musculus [15]
  Weight change: -6%
Mus musculus [16]
  ILS at 42 mg/kg: 133%
Mus musculus [17]
  No. of mice: Mice surviving 2/8
Mus musculus [18]
  Weight change: 7%
Mus musculus [19]
  Survivors: 1
Mus musculus [20]
  Weight change: 5%
Mus musculus [21]
  ILS at 25 mg/kg: 173%
Mus musculus [22]
  ILS: 80%

## CC(=O)Nc1cc(C(=O)Nc2cc(C(=O)N3CC(CCl)c4c3cc(O)c3ccccc43)n(C)c2)n(C)c1 (racemic)
Mus musculus [23]
  Weight change: 7%
L1210
  IC50: 44 nM
Mus musculus [24]
  Weight change: -6%
Mus musculus [25]
  Survivors: 0
Mus musculus [26]
  No. of mice: Mice surviving 0/6
Mus musculus [27]
  Survivors: 0
Mus musculus [28]
  Days until first death: 29 days
Mus musculus [29]
  ILS at 1000 mg/kg: 77%
Mus musculus [30]
  ILS at 250 mg/kg: 31%
Mus musculus [31]
  ILS at 500 mg/kg: 31%
Mus musculus [32]
  Weight change: 5%
Mus musculus [33]
  Days: 60
Mus musculus [34]
  Survivors: 0

## O=C(Nc1ccc2[nH]c(/C=C/C(=O)N3CC(CCl)c4c3cc(O)c3ccccc43)cc2c1)c1cc2ccccc2[nH]1 (racemic)
L1210
  IC50: 1 nM
Mus musculus [35]
  ILS at 620 mg/kg: 147%
Mus musculus [36]
  No. of mice: Mice surviving 8/8
Mus musculus [37]
  Survivors: 0
Mus musculus [38]
  ILS at 298 mg/kg: 157%
Mus musculus [39]
  Weight change: 0%
Mus musculus [8]
  Days: No death
Mus musculus [40]
  Weight change: -13%
Mus musculus [41]
  Weight change: 0%
Mus musculus [42]
  ILS at 498 mg/kg: 231%
Mus musculus [43]
  Survivors: 1
Mus musculus [44]
  Survivors: 0

## O=C(Nc1ccc2[nH]c(C(=O)N3CC(CCl)c4c3cc(O)c3ccccc43)cc2c1)c1cc2cc([N+](=O)[O-])ccc2o1 (racemic)
Mus musculus [1]
  ILS at 45 mg/kg: 120%
Mus musculus [3]
  Survivors: 0
L1210
  IC50: 0.44 nM
Mus musculus [36]
  No. of mice: Mice surviving 8/8
Mus musculus [6]
  Survivors: 0
Mus musculus [7]
  ILS at 67 mg/kg: 147%
Mus musculus [45]
  Weight change: -5%
Mus musculus [46]
  ILS at 100 mg/kg: 173%
Mus musculus [8]
  Days: No death
Mus musculus [47]
  Survivors: 0
Mus musculus [9]
  Weight change: 2%
Mus musculus [11]
  Weight change: -2%

Reference: ChEMBL document CHEMBL1136807, “CC-1065 analogues bearing different DNA-binding subunits: synthesis, antitumor activity, and preliminary toxicity study” (J Med Chem, 2003)
